The source of these data is ChEMBL document CHEMBL4138298, “Synthesis of Novel Tetrahydroisoquinoline CXCR4 Antagonists with Rigidified Side-Chains” (ACS Med Chem Lett, 2018).

A short description of data set [1]: Permeability of the compound in pH 7.4 buffer after 4 hrs by PAMPA. In kind it is ADME. To be noted: read-out: permeability. In outline:
(§1)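 Parallel artificial membrane permeability assay (PAMPA) for passive transcellular permeability, run at pH 7.4 and at pH 5.5, with permeability reported in nm/s.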

For another data set, the target named is Cytochrome P450 3A4 (Homo sapiens, UniProt P08684). In words: Inhibition of CYP3A4 (unknown origin) using BFC as substrate. In kind it is ADME.
Cytochrome P450 3A4, sequence (P08684 whole entry): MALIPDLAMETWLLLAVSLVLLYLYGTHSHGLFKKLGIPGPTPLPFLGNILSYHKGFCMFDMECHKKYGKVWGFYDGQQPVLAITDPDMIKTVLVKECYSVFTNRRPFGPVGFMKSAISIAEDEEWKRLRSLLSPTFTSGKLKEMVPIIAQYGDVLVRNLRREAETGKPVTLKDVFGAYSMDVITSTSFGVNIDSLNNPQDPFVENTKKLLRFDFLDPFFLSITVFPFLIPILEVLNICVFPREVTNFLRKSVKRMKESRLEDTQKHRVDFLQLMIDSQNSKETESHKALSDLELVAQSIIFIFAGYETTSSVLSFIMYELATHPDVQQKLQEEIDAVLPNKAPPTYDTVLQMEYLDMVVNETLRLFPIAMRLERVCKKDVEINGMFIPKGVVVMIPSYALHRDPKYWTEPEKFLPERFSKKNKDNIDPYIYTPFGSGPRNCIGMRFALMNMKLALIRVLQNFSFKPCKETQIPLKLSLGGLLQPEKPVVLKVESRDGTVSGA
Another data set has as its target Cytochrome P450 2D6 (Homo sapiens, UniProt P10635). In words: Inhibition of recombinant human CYP2D6 expressed in insect microsomes using AMMC as substrate preincubated for 30 mins followed by NADPH addition measured after 45 mins by fluorescence assay. In kind it is ADME.
The nature of data set [2]: Metabolic stability in mouse liver microsomes assessed as parent compound remaining. The format is ADME, microsome.
The target of data set [3] is T1, Muscarinic acetylcholine receptor M3 (Homo sapiens, UniProt P20309). In words: Antagonist activity at mAChR M3 in human CCRF-CEM cells assessed as inhibition of acetylcholine-mediated calcium flux incubated for 25 mins followed by acetylcholine stimulation measured for 90 secs. The format is functional, cell-based. Background: Calcium flux is commonly read through the fluorescence of an indicator in the cells.
Target sequence in this assay (P20309 whole entry): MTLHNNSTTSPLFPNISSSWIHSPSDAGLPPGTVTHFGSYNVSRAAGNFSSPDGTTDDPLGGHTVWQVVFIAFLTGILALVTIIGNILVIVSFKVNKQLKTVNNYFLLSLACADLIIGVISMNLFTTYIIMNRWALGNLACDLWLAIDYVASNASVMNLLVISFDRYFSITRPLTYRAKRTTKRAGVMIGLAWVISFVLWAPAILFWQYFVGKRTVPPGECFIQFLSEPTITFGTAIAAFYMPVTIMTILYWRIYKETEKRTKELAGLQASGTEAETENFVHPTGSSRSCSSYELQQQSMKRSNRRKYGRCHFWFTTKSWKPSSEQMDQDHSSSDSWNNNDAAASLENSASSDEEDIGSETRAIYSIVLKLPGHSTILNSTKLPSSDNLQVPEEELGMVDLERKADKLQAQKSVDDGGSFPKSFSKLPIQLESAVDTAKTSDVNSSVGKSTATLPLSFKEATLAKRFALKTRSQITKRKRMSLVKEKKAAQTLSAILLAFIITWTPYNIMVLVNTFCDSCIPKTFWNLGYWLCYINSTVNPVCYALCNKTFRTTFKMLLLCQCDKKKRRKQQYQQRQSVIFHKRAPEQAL

Data set [4] in a line: Metabolic stability in human liver microsomes assessed as parent compound remaining. The format is ADME, microsome.
A further data set addresses Cytochrome P450 2C19 (Homo sapiens, UniProt P33261). In words: Inhibition of CYP2C19 (unknown origin). The format is ADME.
Data set [5] concerns the target T2, C-X-C chemokine receptor type 4 (Homo sapiens, UniProt P61073). In words: Antagonist activity at CXCR4 in human CCRF-CEM cells assessed as inhibition of CXCL12-mediated calcium flux incubated for 25 mins followed by CXCL12 stimulation measured for 90 secs. In kind it is functional, cell-based.
The nature of data set [6]: Metabolic stability in rat liver microsomes assessed as parent compound remaining. The format is ADME, microsome. (Liver microsomes are a subcellular fraction often used to study metabolism.)
Data set [7] can be described thus: Permeability of the compound in pH 5.5 buffer after 4 hrs by PAMPA. The format is ADME. The settings on record: for Papp at 4 h: PAMPA, pH 5.5, read-out: permeability; for permeability: pampa, pH 5.5, 4 h, 4 h. In outline: as §1
In general terms: The PAMPA barrier holds no transporters, so it reflects passive diffusion.

For data set [8], the target named is T1, Muscarinic acetylcholine receptor M3. Description: Antagonist activity at mAChR M3 in human CCRF-CEM cells assessed as inhibition of acetylcholine-mediated calcium flux incubated for 25 mins followed by acetylcholine stimulation measured for 90 secs relative to control. In kind it is functional, cell-based.
Target sequence in this assay (P20309 whole entry, looked up): as the sequence (P20309 whole entry) above
The next data set concerns the target T3, Cytochrome P450 2C8 (Homo sapiens, UniProt P10632).
T3 sequence (P10632 whole entry): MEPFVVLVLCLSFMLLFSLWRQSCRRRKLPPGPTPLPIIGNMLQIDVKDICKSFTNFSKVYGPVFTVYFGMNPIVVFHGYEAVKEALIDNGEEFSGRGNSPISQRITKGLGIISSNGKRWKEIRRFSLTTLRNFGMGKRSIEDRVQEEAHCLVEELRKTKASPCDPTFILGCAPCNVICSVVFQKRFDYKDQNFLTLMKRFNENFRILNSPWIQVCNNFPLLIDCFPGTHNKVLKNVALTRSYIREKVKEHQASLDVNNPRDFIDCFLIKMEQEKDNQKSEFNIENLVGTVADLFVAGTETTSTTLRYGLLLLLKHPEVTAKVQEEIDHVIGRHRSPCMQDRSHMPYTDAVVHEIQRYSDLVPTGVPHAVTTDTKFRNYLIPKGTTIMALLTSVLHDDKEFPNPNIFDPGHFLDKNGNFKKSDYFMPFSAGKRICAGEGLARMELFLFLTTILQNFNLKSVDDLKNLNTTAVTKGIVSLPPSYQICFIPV
In words: Inhibition of CYP2C8 (unknown origin). The format is ADME.

Data set [9] concerns the target T2, C-X-C chemokine receptor type 4. In words: Agonist activity at CXCR4 in human CCRF-CEM cells assessed as increase in calcium flux incubated for 90 secs. In kind it is functional, cell-based.
The target in data set [10] is T1, Muscarinic acetylcholine receptor M3. In words: Agonist activity at mAChR M3 in human CCRF-CEM cells assessed as increase in calcium flux incubated for 90 secs. In kind it is functional, cell-based.
Target sequence in this assay (P20309 whole entry, looked up): as the sequence (P20309 whole entry) above

The source made the active and inactive calls. No cut-off for these calls is given here. Bounds are passed on as bounds.

Cytochrome P450 2D6, sequence (P10635 whole entry): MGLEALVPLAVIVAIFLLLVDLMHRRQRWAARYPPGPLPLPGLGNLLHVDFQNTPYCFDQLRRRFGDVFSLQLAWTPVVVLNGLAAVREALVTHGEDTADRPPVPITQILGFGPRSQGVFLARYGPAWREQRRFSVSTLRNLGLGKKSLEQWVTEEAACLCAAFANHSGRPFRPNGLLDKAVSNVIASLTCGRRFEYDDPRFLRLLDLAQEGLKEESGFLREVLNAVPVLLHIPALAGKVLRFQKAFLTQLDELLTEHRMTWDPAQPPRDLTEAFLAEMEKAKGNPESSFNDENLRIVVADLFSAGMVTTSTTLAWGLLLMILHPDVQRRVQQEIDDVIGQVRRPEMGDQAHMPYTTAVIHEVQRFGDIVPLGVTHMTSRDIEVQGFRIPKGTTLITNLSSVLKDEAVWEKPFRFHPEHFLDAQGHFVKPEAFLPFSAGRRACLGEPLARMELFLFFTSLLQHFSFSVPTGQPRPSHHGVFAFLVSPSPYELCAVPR
T2 sequence (P61073 whole entry): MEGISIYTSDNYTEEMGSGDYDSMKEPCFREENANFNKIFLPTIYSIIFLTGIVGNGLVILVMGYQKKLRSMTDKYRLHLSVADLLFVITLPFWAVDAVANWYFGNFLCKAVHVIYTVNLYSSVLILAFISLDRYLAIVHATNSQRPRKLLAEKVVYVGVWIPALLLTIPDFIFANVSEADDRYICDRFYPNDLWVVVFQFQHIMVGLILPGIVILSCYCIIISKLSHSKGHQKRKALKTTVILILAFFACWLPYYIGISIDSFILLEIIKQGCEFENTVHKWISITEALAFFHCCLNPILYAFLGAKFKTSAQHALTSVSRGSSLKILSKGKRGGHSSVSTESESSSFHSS
Cytochrome P450 2C19, sequence (P33261 whole entry): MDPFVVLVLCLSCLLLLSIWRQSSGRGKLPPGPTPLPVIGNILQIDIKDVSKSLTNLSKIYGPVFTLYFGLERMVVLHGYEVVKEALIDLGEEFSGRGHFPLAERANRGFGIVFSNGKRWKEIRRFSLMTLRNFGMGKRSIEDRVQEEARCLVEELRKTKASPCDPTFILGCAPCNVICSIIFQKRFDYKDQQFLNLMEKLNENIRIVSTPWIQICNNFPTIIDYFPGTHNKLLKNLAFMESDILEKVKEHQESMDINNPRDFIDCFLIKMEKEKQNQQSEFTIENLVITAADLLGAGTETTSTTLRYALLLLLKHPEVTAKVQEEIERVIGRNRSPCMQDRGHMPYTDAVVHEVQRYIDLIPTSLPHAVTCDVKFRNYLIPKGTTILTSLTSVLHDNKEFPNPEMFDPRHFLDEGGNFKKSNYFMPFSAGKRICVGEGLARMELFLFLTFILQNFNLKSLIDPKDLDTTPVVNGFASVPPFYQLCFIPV

In the case of `C/C(CN)=C(/F)CN(C[C@H]1Cc2ccccc2CN1)[C@H]1CCCc2cccnc21`, in data set [1], the Papp at 4 h came out at 22 ×10⁻⁶ cm/s. The IC50 (as a rule, the concentration needed to halve the response being measured) on Cytochrome P450 3A4 worked out at 2400 nM; on Cytochrome P450 2D6 it was 140 nM; in data set [3], 8800 nM; at Cytochrome P450 2C19 it was 19000 nM; in data set [5] it was 44 nM. The Stability in [2] worked out at 61%; in data set [4], 97%; in data set [6], 72%.
In the case of `NCC1=C(CN(C[C@H]2Cc3ccccc3CN2)[C@H]2CCCc3cccnc32)CCCC1`, the IC50 at Cytochrome P450 2D6 was found to be 180 nM; in data set [3], 23000 nM; in [5], 230 nM. Besides, the values for the Stability in data set [2], in [4] and in data set [6] were 2%, 65% and 1%, respectively. In addition, the Papp at 4 h in data set [7] stood at 17 ×10⁻⁶ cm/s.
As to `NC/C=C\CN(C[C@H]1Cc2ccccc2CN1)[C@H]1CCCc2cccnc21`, the Papp at 4 h in [1] was found to be 57 ×10⁻⁶ cm/s. Moreover, the Stability in [2] is on record as 4%; in data set [4], 100%; in data set [6] it was 4%. Besides, the values for the IC50 in data set [3] and in data set [5] were 610 nM and 10 nM, respectively.
On to `N[C@H]1CC[C@@H](N(C[C@H]2Cc3ccccc3CN2)[C@H]2CCCc3cccnc32)CC1`, for which the IC50 on Cytochrome P450 3A4 was over 20000 nM; on Cytochrome P450 2D6, 81 nM; in data set [3] it was over 33000 nM; in [5], 1800 nM. The values for the Stability in [2], in data set [4] and in [6] were 56%, 86% and 24%, respectively. Further, the Papp at 4 h in data set [7] came to 1 ×10⁻⁶ cm/s.
Consider `NCC1CC1CN(C[C@H]1Cc2ccccc2CN1)[C@H]1CCCc2cccnc21` (single isomer, unassigned; diastereomer 2), for which the IC50 was 270 nM at Cytochrome P450 2D6, 13000 nM in data set [3] and 13 nM in [5]. In addition, the Stability in data set [2] stood at 4%. For the same molecule, in [7], the permeability worked out at 8.8 ×10⁻⁶ cm/s.
For the molecule `NCC1CC1CN(C[C@H]1Cc2ccccc2CN1)[C@H]1CCCc2cccnc21` (single isomer, unassigned; diastereomer 1) [listing 1 of 2 here], in [8], the inhibition – broadly, the percentage by which the read-out fell short of the control – came to 51%.
Consider `C/C(=C/CN(C[C@H]1Cc2ccccc2CN1)[C@H]1CCCc2cccnc21)CN`, for which the Papp at 4 h was determined as 1.1 ×10⁻⁶ cm/s in data set [1] and 0.4 ×10⁻⁶ cm/s in data set [7]. The IC50 at Cytochrome P450 3A4 was over 20000 nM; on Cytochrome P450 2D6, under 27 nM; in data set [3], 32 nM; in data set [5], 8.6 nM. In addition, the Stability in data set [2] stood at 2%; in data set [4], 100%; in data set [6], 1%.
As to `C/C(CN(C[C@H]1Cc2ccccc2CN1)[C@H]1CCCc2cccnc21)=C(/F)CN`, the Papp at 4 h in data set [1] came out at 70 ×10⁻⁶ cm/s. For the same molecule, the IC50 at Cytochrome P450 3A4 was 1800 nM; at Cytochrome P450 2D6, 110 nM; in data set [3], over 17000 nM; in data set [5], 1800 nM; on Cytochrome P450 2C8 it was 18000 nM. In addition, the Stability in data set [2] is on record as 15%; in data set [4] it was 35%; in data set [6] it was 61%.
Consider `NC[C@H]1CC[C@H](CN(C[C@H]2Cc3ccccc3CN2)[C@H]2CCCc3cccnc32)CC1`, for which the IC50 stood at 12000 nM at Cytochrome P450 2D6, 10000 nM in data set [3], 9100 nM against Cytochrome P450 2C19 and 4100 nM on Cytochrome P450 2C8. Also, the Stability is 92% in [2], 63% in [4] and 86% in [6].
Consider `NCC1CC1CN(C[C@H]1Cc2ccccc2CN1)[C@H]1CCCc2cccnc21` (single isomer, unassigned; diastereomer 1) [listing 2 of 2 here], for which the Papp at 4 h in [1] was 13 ×10⁻⁶ cm/s. Moreover, the IC50 was 540 nM at Cytochrome P450 2D6, over 33000 nM in [3] and 6.4 nM in data set [5]. Also, the Stability in data set [2] is reported as 1%; in data set [4] it was 100%; in data set [6], 1%. The molecule further had a permeability in [7] of 0.8 ×10⁻⁶ cm/s.
Regarding `N[C@H]1CC[C@H](N(C[C@H]2Cc3ccccc3CN2)[C@H]2CCCc3cccnc32)CC1`, the figures for the Papp at 4 h in data set [1] and in data set [7] were 3.7 ×10⁻⁶ cm/s and 0.6 ×10⁻⁶ cm/s, respectively. Further, the IC50 on Cytochrome P450 3A4 is over 20000 nM; at Cytochrome P450 2D6, 2500 nM; in [3], over 33000 nM; in data set [5] it was 34 nM. The Stability is 77% in [2], 95% in data set [4] and 71% in [6].
`N[C@H]1CC[C@H](CN(C[C@H]2Cc3ccccc3CN2)[C@H]2CCCc3cccnc32)CC1`: the Papp at 4 h in data set [1] is 1.2 ×10⁻⁶ cm/s. The IC50 on Cytochrome P450 3A4 is 10000 nM; at Cytochrome P450 2D6, 760 nM; in data set [3], over 33000 nM; in data set [5], 280 nM. Further, the Stability is recorded as 44% in data set [2], 39% in data set [4] and 51% in data set [6].
On to `NC(=O)NC/C=C\CN(C[C@H]1Cc2ccccc2CN1)[C@H]1CCCc2cccnc21`, for which the Papp at 4 h is 11 ×10⁻⁶ cm/s in [1] and 1.3 ×10⁻⁶ cm/s in [7]. Further, the values for the IC50 (on Cytochrome P450 2D6; in data set [3]; in data set [5]) were 470 nM, over 16000 nM and 210 nM, respectively. For the same molecule, the Stability in data set [2] was found to be 2%; in data set [4], 73%; in [6], 2%.
In the case of `C/C(CN(C[C@H]1Cc2ccccc2CN1)[C@H]1CCCc2cccnc21)=C(\F)CN`, the values for the Papp at 4 h in data set [1] and in [7] were 55 ×10⁻⁶ cm/s and 28 ×10⁻⁶ cm/s, respectively. The values for the IC50 (against Cytochrome P450 3A4; at Cytochrome P450 2D6; in data set [3]) were 13000 nM, 190 nM and 9600 nM, respectively. Further, the results for the Stability in [2], in [4] and in [6] were 1%, 51% and 6%, respectively.
Take `C/C(CN)=C(\F)CN(C[C@H]1Cc2ccccc2CN1)[C@H]1CCCc2cccnc21`: the Papp at 4 h in data set [1] was 49 ×10⁻⁶ cm/s; in data set [7] it was 5 ×10⁻⁶ cm/s. Further, the IC50 at Cytochrome P450 3A4 stood at 15000 nM; on Cytochrome P450 2D6 it was 59 nM; in data set [3] it was 770 nM; in data set [5], 28 nM. Besides, the Stability in data set [2] turned out to be 2%; in data set [4], 100%; in data set [6] it was 2%.
Take `FC1(F)CCC(NC/C=C\CN(C[C@H]2Cc3ccccc3CN2)[C@H]2CCCc3cccnc32)CC1`: the Papp at 4 h in data set [1] came out at 1.3 ×10⁻⁶ cm/s. Further, the figures for the IC50 (on Cytochrome P450 2D6; in data set [3]) were 540 nM and 11000 nM, respectively. Moreover, the figures for the Stability in [2], in data set [4] and in [6] were 3%, 44% and 1%, respectively. For the same molecule, the result in data set [9] and in [10] was Active.
For the molecule `C/C(=C/CN)CN(C[C@H]1Cc2ccccc2CN1)[C@H]1CCCc2cccnc21`, the results for the Papp at 4 h in [1] and in data set [7] were 25 ×10⁻⁶ cm/s and 8.3 ×10⁻⁶ cm/s, respectively. The half-inhibitory concentration (IC50) was over 20000 nM at Cytochrome P450 3A4, 88 nM on Cytochrome P450 2D6 and 1100 nM in [3]. Further, the Stability in data set [2] is reported as 2%; in data set [4], 96%; in [6], 2%.
